# Tests used:
# Plasmodium falciparum [1] = test: Relative selectivity against Plasmodium falciparum W2 as IC50 ratio compared to chloroquine; assay type: functional
# Outline: (§1)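 Asynchronous P. falciparum cultures (D-10 or W-2; 1–1.5% parasitaemia, 1% haematocrit) incubated 72 h at 37 °C under 1% O2/5% CO2/94% N2 with serial drug dilutions (water or DMSO, final DMSO <1%). Growth read as pLDH activity at OD650. Chloroquine IC50 divided by compound IC50 within each experiment, ratios averaged.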
# [2] = Ratio of IC50 for chloroquine-resistant Plasmodium falciparum W2 to IC50 for chloroquine-sensitive Plasmodium falciparum D10; assay type: functional
# [3] = Cytotoxicity against HMEC1 cells by MTT assay; assay type: cell-based; conditions: Homo sapiens, HMEC-1
# Outline: (§2)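 Human cell lines (SV40-immortalized microvascular endothelial HMEC-1 in MCDB 131 with 10% FCS, EGF, hydrocortisone, glutamine, Hepes; K562 in RPMI 1640 with 10% FCS, glutamine) exposed to serial compound dilutions 72 h at 37 °C, 5% CO2. MTT added 3 h; formazan dissolved in SDS/DMF buffer pH 4.7, read 550 nm (ref 650 nm). IC50 for 50% growth inhibition.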
# Plasmodium falciparum [4] = test: Antimalarial activity against chloroquine-resistant Plasmodium falciparum W2 as LDH activity; assay type: functional, organism-based
# Outline: (§3)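 Asynchronous P. falciparum cultures (1–1.5% parasitaemia, 1% final hematocrit) exposed to serial dilutions for 72 h at 37 °C under 1% O2/5% CO2/94% N2. Compounds dissolved in water or DMSO, diluted in medium (final DMSO <1%). Growth read as pLDH activity (OD650, modified Makler method). IC50 given as mean ± SD of at least three experiments in duplicate.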
# [5] = Cytotoxicity against mouse WEHI13 cells by MTT assay; assay type: cell-based
# Outline: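 Murine WEHI clone 13 fibrosarcoma cells in RPMI 1640 with 10% FCS and glutamine, treated with serial compound dilutions 72 h at 37 °C, 5% CO2. MTT added for 3 h, formazan solubilized in SDS/DMF lysing buffer pH 4.7, absorbance 550 nm against 650 nm reference. IC50 is dose giving 50% growth inhibition.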
# Plasmodium falciparum [6] = test: Antimalarial activity against chloroquine-sensitive Plasmodium falciparum D10 as LDH reporter activity; assay type: functional, organism-based; outline: as §3
# Plasmodium falciparum [7] = test: Relative selectivity against Plasmodium falciparum D10 as IC50 ratio compared to chloroquine; assay type: functional; outline: as §1
# K562 = test: Cytotoxicity against human K562 cells by MTT assay; assay type: cell-based; outline: as §2
Compound,Ratio IC50 (Plasmodium falciparum [1]),Ratio IC50 [2],IC50 [3] [nM],IC50 (Plasmodium falciparum [4]) [nM],IC50 [5] [nM],IC50 (Plasmodium falciparum [6]) [nM],Ratio IC50 (Plasmodium falciparum [7]),IC50 (K562) [nM]
Cc1c(CNCC[C@@H]2CCCN3CCCC[C@H]23)cc(-c2ccccc2)n1Nc1ccnc2cc(Cl)ccc12,0.8,5,14600,776,7220,154,0.2,2610
CCN(CC)Cc1cc(C)n(Nc2ccnc3cc(Cl)ccc23)c1C,1.2,2.8,,193,,69,0.2,
Oc1cc(Nc2ccnc3cc(Cl)ccc23)ccc1CNC[C@@H]1CCCN2CCCC[C@H]12,22,,7940,14.3,4430,8.5,2.8,
CCN(CC)CCCC(C)Nc1ccnc2cc(Cl)ccc12 (stereo not given) [CHLOROQUINE],,,> 32000,,> 38000,,,29000
Oc1cc(Nc2ccnc3cc(Cl)ccc23)ccc1CNCC12CCCN1CCC2,2.2,0.9,,77,,81.9,0.4,
Cc1cc(CNC(C)(C)C)c(C)n1Nc1ccnc2cc(Cl)ccc12,0.9,5.3,,255,,48.6,0.3,
Clc1ccc2c(Nc3ccc(CNC[C@@H]4CCCN5CCCC[C@H]45)c(Cl)c3)ccnc2c1,28,1.2,5520,28.8,2770,23.6,1.8,
CCN(CC)Cc1cc(-c2ccccc2)n(Nc2ccnc3cc(Cl)ccc23)c1C,9.9,1.4,16700,59.2,4380,42.7,0.7,3620
CCN(CC)Cc1cc(-c2ccc(Cl)cc2)n(Nc2ccnc3cc(Cl)ccc23)c1C,18.5,1.6,5810,42.5,1450,26.1,0.9,
Cc1cc(CN2CCCC2)c(C)n1Nc1ccnc2cc(Cl)ccc12,0.7,4.2,,336,,80.7,0.2,
Oc1cc(Nc2ccnc3cc(Cl)ccc23)ccc1CNCCC12CCCN1CCC2,2.1,1.7,,153,12200,90.3,0.3,
Cc1c(CN2CCCC2)cc(-c2ccccc2)n1Nc1ccnc2cc(Cl)ccc12,4.2,3.3,12900,140,3880,42.9,0.7,2920
Cc1c(CN2CCCC2)cc(-c2ccc(Cl)cc2)n1Nc1ccnc2cc(Cl)ccc12,15.8,1.6,7180,49.6,2060,30.7,0.8,
Cc1cc(CNC[C@@H]2CCCN3CCCC[C@H]23)c(C)n1Nc1ccnc2cc(Cl)ccc12,3.1,0.8,5400,53.4,5510,70.7,0.4,
Cc1c(CNC[C@@H]2CCCN3CCCC[C@H]23)cc(-c2ccccc2)n1Nc1ccnc2cc(Cl)ccc12,1.1,14.1,13500,515,7440,36.5,0.8,1680
Cc1cc(CNCC23CCCN2CCC3)c(C)n1Nc1ccnc2cc(Cl)ccc12,0.5,1.6,,358,,222,0.1,
Cc1c(CNC(C)(C)C)cc(-c2ccccc2)n1Nc1ccnc2cc(Cl)ccc12,0.7,18.5,,1180,,63.5,0.4,
CCN(CC)Cc1ccc(Nc2ccnc3cc(Cl)ccc23)cc1O [ISOQUINE],17.6,1.3,,30.2,,23.7,1.3,

# Reference: ChEMBL document CHEMBL1155029, “Novel amodiaquine congeners as potent antimalarial agents” (Bioorg Med Chem, 2008)
